Experimental data taken from ChEMBL document CHEMBL1154902, “Potent inhibitor scaffold against Trypanosoma cruzi trans-sialidase” (Bioorg Med Chem, 2010).

Key:
[1] = Selectivity for Trypanosoma cruzi trans-sialidase mutant over human Neu2
[2] = Inhibition of Trypanosoma cruzi trans-sialidase containing catalytic domain (N58F, R200K) and lectin-like domain (S495 K, V496G, E520K, D593G, I597D, H599R) mutation expressed in Escherichia coli JM109 assessed as MuNANA substrate hydrolysis in presence of 0.1% Triton X-100 by discontinuous fluorimetric assay
In short: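 Recombinant TcTS lacking the C-terminal SAPA repeat, His-tagged (pTrcHisA) and purified by cation exchange, Ni affinity and gel filtration. Conditions: 8 ng/ml enzyme, 50 µM MuNANA, 50 mM Tris-HCl pH 7.5, 0.1% Triton X-100, 10% DMSO, 25 °C for 30 min. Stopped with 0.2 M Na2CO3 pH 10. Released Mu read at ex 355/em 460 nm in two or three replicates, corrected for compound fluorescence interference.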

[3] = molecular target: Sialidase-2 (Homo sapiens, UniProt Q9Y3R4); test: Inhibition of human Neu2 assessed as MuNANA substrate hydrolysis in presence of 0.1% Triton X-100 by discontinuous fluorimetric assay
Sequence of Sialidase-2 (Q9Y3R4 whole entry): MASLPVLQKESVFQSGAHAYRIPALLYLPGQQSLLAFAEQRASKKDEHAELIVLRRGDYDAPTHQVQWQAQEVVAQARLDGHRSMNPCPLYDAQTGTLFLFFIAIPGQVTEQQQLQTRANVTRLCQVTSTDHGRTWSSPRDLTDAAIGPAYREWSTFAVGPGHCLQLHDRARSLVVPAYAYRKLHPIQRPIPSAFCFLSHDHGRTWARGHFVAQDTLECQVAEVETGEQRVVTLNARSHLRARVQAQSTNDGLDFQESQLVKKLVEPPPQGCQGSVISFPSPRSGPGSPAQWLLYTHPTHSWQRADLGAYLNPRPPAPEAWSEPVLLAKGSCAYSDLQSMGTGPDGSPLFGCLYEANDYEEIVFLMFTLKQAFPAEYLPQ
In short: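 Recombinant human Neu2 expressed from pET15b in E. coli BL21(DE3) and purified on DEAE and His-Trap columns. Reactions were quenched with 0.2 M Na2CO3 (pH 10), and released 4-methylumbelliferone was read at ex 355/em 460 nm. Runs were in duplicate or triplicate, corrected for compound fluorescence interference.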

[4] = Noncompetitive inhibition of Trypanosoma cruzi trans-sialidase containing catalytic domain (N58F, R200K) and lectin-like domain (S495 K, V496G, E520K, D593G, I597D, H599R) mutation expressed in Escherichia coli JM109 by discontinuous fluorimetric assay using Lineweaver-Burke plot
In short: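 Same MuNANA hydrolysis assay with purified recombinant TcTS at 25 °C in Tris-HCl pH 7.5. MuNANA was varied over 25–200 µM against several inhibitor concentrations, in triplicate. The inhibition mode was assigned by best fit, and Ki for noncompetitive inhibition was taken from the Lineweaver–Burk double-reciprocal plot.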

[5] = test system: Trypanosoma cruzi; test: Antiparasitic effect against Trypanosoma cruzi assessed as induction of parasite lysis; format: functional, organism-based

Row | Compound | Ratio IC50 [1] | IC50 [2] | IC50 [3] | Ki [4] | IC50 [5]
1 | O=c1c(O)c(-c2cc(O)c(O)c(O)c2)oc2cc(O)cc(O)c12 [MYRICETIN] | 8.8 | 17 µM | 150 µM | – | –
2 | COc1cc(O)c2c(=O)cc(-c3ccc(O)cc3)oc2c1 [GENKWANIN] | – | 140 µM | > 1000 µM | – | –
3 | O=c1cc(-c2ccccc2)oc2cccc(O)c12 [5-HYDROXYFLAVONE] | – | > 1000 µM | > 1000 µM | – | –
4 | O=c1cc(-c2ccc(O)cc2)oc2cc(O)ccc12 | < 0.5 | > 1000 µM | 470 µM | – | –
5 | COc1ccc(-c2cc(=O)c3c(O)cc(O)cc3o2)cc1 [ACACETIN] | – | > 1000 µM | > 1000 µM | – | –
6 | O=C(O)c1cc(O)c2c(c1)C(=O)c1cccc(O)c1C2=O [RHEIN] | 9.3 | 14 µM | 130 µM | – | –
7 | Oc1cc(O)c2c(c1)O[C@@H](c1ccc(O)c(O)c1)[C@H](O)C2 [(-)-CATECHIN] | – | > 1000 µM | > 1000 µM | – | –
8 | O=C(O)c1cc(O)c2c(c1)C(=O)c1cc(O)c(Cl)c(O)c1C2=O | > 170 | 0.58 µM | > 100 µM | 0.89 µM | –
9 | O=C(O)c1ccc2c(c1)C(=O)c1ccccc1C2=O | 1.9 | 430 µM | 800 µM | – | –
10 | O=c1c(O)c(-c2ccc(O)c(O)c2)oc2cc(O)cc(O)c12 [QUERCETIN] | 2.8 | 58 µM | 160 µM | – | –
11 | O=c1cc(-c2ccc(O)cc2)oc2cc(O)c(O)c(O)c12 [SCUTELLAREIN] | 1.1 | 50 µM | 55 µM | – | –
12 | O=c1cc(-c2ccccc2)oc2cc(O)c(O)c(O)c12 [BAICALEIN] | 1.3 | 100 µM | 130 µM | – | –
13 | O=c1c(-c2ccc(O)cc2)coc2cc(O)cc(O)c12 [GENISTEIN] | 1.7 | 230 µM | 380 µM | – | –
14 | O=c1cc(-c2cc(O)c(O)c(O)c2)oc2cc(O)cc(O)c12 [TRICETIN] | 3.3 | 39 µM | 130 µM | – | –
15 | Cc1cc(O)c2c(c1)C(=O)c1cc(O)cc(O)c1C2=O [EMODIN] | 6.9 | 110 µM | 760 µM | – | –
16 | O=C1c2cccc(O)c2C(=O)c2c(O)cccc21 [DANTHRON] | > 1.4 | 710 µM | > 1000 µM | – | –
17 | COc1cc(O)c2c(c1)O[C@H](c1ccc(O)cc1)CC2=O [SAKURANETIN] | < 0.9 | > 1000 µM | 890 µM | – | –
18 | O=c1cc(-c2ccc(O)cc2)oc2cc(O)cc(O)c12 [APIGENIN] | 7.3 | 78 µM | 570 µM | 60 µM | 680 µM
19 | O=c1cc(-c2ccccc2)oc2cc(O)cc(O)c12 [CHRYSIN] | 2.6 | 340 µM | 890 µM | – | –
20 | O=c1cc(-c2ccc(O)cc2)oc2cccc(O)c12 | – | > 1000 µM | > 1000 µM | – | –
21 | O=c1cc(-c2ccccc2O)oc2cc(O)cc(O)c12 | 0.2 | 360 µM | 70 µM | – | –
22 | O=c1c(O)c(-c2ccc(O)cc2)oc2cc(O)cc(O)c12 [KAEMPFEROL] | 2.1 | 110 µM | 230 µM | – | –
23 | O=c1cc(-c2ccc(O)c(O)c2)oc2cc(O)cc(O)c12 [LUTEOLIN] | 5.9 | 22 µM | 130 µM | – | –
